Screens from PubChem BioAssay.
Sampled rows, rich in hits. Any-hit rate of the full collection: about 3.4%.
MC4R antag cAMP: MC4R antagonists of cAMP signaling, primary screen, cell-based, TR-FRET, antagonist arm of biased-ligand search. MC4R-expressing cells, MTII-stimulated cAMP, LANCE TR-FRET. inhibition, % at 6.5 µM. hit rate 0.48% among 360,000;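 active = inhibition above its plate's cutoff, the mean of tested wells on that plate plus 3 SD, cut at about 29% in these data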
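System: U2OS-MC4R stable cell line; Technique: Eu-cAMP/anti-cAMP TR-FRET, emission 671 nm; Repeats: single well per compound; Also added: Melanotan II; Dosing: one concentration, 6.5 µM nominal; Schedule: 30-min compound, 1-h challenge, 1-h detection, room temperature.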
MIN6 prolif: inducers of MIN6 beta-cell proliferation, primary screen, ATP luminescence, uHTS. MIN6 cells proliferation, ATPlite luminescence, 48 h; cells starved in 0.2% serum; 100% = growth in 10% serum. proliferation, % at 10 µM. hit rate 0.29% among 330,000. AID 2380, 2010;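 active = compounds whose signal lies at least 3.5 SD above the mean of all wells on their plate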
m5-HT2A agonist: mouse Htr2a agonists via beta-arrestin recruitment, primary screen, cell-based, luminescence; CHO-K1 mHTR2A beta-arrestin complementation; percent of 30 µM serotonin response; AID 624169, 2012; activation, % at 7.6 µM; hit rate 0.66% among 360,000;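 active = activation above a run cutoff, the mean activation of all tested compounds plus 3 SD, cut at about 14% in these data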
MC4R barr agon: MC4R agonists recruiting beta-arrestin, primary screen, cell-based, luminescence, agonist arm of biased-ligand search | Melanocortin receptor 4 (Homo sapiens), P32245 | U2OS MC4R beta-arrestin complementation; percent of melanotan II response, DMSO zero | activation, % at 8.9 µM | hit rate 0.98% among 360,000;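 active = activation above a per-plate cutoff, the mean activation of sample wells on that plate plus 3 SD, cut at about 8% in these data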
ANO1 activ: TMEM16A chloride channel activators or potentiators, primary screen, cell-based, HTS; B-score at 10 µM; HEK293 TMEM16A/YFP-H148Q/I152L, iodide quench fluorescence; active compounds read low; Anoctamin-1 (Mus musculus), Q8BHY3; hit rate 0.3% among 340,000; AID 623877, 2012;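 active = fluorescence-ratio B-score plate-corrected deviation score at least 3 library SD below zero, with starting fluorescence score within 5 deviations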;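 also: channel opened by trigger with iodide after compound preincubation; score built on the fluorescence ratio of max minus min over baseline; more negative score means more quench and so TMEM16A activation or potentiation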
TMEM16A inh: TMEM16A chloride channel inhibitors, primary screen, cell-based, HTS; HEK293 TMEM16A/YFP iodide influx fluorescence, ionomycin; normalized B-score (activity score, 25-100; higher = stronger inhibition) at 10 µM; hit rate 1.2% among 310,000;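 active = ratio plate-corrected score three or more library SD toward inhibition, starting fluorescence score within five deviations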;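 also: score derived from kinetic fluorescence span divided by baseline fluorescence per well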
TMEM16A reconf: TMEM16A chloride channel inhibitors, confirmation, cell-based, re-confirmation; shares compounds with TMEM16A inh; inhibition, % at 10 µM; HEK293 TMEM16A/YFP-H148Q, iodide quench fluorescence; ionomycin added to raise cell calcium; AID 652189, 2013; hit rate 39% among 2,300;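 active = mean duplicate percent inhibition, scaled so buffer wells are 0 and the reference blocker 100, over three buffer SD above buffer mean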
TMEM16A Ca cntr: calcium mobilization in TMEM16A/YFP HEK293 cells, confirmation, counter-screen for TMEM16A inhibitor project; shares compounds with TMEM16A inh; Fluo4 calcium mobilization; calcium response (% of ionomycin), % at 10 µM; hit rate 2% among 2,300; AID 652231, 2013;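 active = duplicate-averaged calcium signal over 20% of the ionomycin maximum, relative to buffer baseline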;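 also: each well's signal is peak minus trough fluorescence divided by its pre-addition baseline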
Parental YFP cnt: iodide YFP quench changes in parental YFP-HEK293, counter-screen for TMEM16A inhibitor project, cell-based; 2,300 tested, under 10 active; AID 652233, 2013; ionomycin; YFP ratio F(max-min)/F0 at 10 µM; shares compounds with TMEM16A inh;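 active = yellow fluorescent protein signal ratio exceeding the buffer control mean by over 5 SD of those controls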;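 also: ratio is mean of duplicate wells from kinetic YFP trace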
ClC-1 rat inh: ClC-1 chloride channel inhibition, selectivity assay for TMEM16A inhibitor project, cell-based, voltage-dependent ClC-1 | ratio percent, % at 10 µM | 2,300 tested, under 10 active | AID 652236, 2013 | shares compounds with TMEM16A inh | CHO ClC-1-YFP, iodide influx fluorescence quench; iodide control reads 0, buffer control 100;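 active = duplicate-mean ratio percent above the mean of iodide-only control wells, which defines zero, plus 5 of their SD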;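 also: higher percent means stronger block of ClC-1 iodide influx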
Target sequence (P35524 whole entry, looked up): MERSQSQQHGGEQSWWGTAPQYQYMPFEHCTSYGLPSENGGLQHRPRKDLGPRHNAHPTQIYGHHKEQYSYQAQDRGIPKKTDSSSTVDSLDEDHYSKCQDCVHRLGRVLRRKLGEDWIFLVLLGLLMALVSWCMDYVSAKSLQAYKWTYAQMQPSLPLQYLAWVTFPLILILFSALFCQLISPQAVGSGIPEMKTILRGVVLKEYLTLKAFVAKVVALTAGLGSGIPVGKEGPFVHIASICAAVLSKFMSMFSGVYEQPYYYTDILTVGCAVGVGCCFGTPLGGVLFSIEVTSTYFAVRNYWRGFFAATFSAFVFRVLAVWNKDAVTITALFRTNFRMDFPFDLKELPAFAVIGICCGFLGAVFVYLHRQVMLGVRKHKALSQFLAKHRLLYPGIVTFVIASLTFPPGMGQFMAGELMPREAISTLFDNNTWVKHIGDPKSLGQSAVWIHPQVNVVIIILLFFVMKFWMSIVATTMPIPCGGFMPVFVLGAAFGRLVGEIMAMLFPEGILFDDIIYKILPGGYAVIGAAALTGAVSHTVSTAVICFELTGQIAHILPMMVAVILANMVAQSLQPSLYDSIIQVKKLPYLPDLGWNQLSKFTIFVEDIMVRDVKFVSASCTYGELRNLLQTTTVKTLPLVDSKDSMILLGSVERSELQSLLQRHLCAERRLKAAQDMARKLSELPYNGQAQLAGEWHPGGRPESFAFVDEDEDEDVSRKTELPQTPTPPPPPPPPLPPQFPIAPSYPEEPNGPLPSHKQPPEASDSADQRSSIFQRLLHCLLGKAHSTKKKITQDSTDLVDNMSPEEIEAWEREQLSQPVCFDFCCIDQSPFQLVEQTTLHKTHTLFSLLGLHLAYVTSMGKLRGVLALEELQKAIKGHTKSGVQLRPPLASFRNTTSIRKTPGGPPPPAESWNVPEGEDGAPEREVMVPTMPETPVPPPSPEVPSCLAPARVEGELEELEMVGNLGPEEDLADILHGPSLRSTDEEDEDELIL
Of the large screens only hits and unclear results are named; the others gave an inactive call (follow-up assays come after a bar, where shown).

CC(C)NC(=O)Nc1ccc2c(c1)C(=O)N([C@H](C)CO)C[C@H](C)[C@@H](CN(C)C(=O)NC(C)C)O2	none (no result: MIN6 prolif, TMEM16A inh)
O=C(CSc1ncnc2ccccc12)Nc1ccc2c(c1)OCCO2	none
O=C(Nc1ccc(F)c(Cl)c1)c1cc(C2CCCN(S(=O)(=O)c3cccc4cccnc34)C2)on1 (centres undefined)	none (no result: MIN6 prolif, ANO1 activ, TMEM16A inh)
Cc1cc(C)nc(/N=C(\N)Nc2ccc(SC(F)F)cc2)n1	TMEM16A inh 100 | TMEM16A reconf inactive | TMEM16A Ca cntr 32% | Parental YFP cnt inactive | ClC-1 rat inh inactive
COc1ccc(CC2(CO)CCN(Cc3cnc(-c4ccccc4C)nc3)CC2)cc1	TMEM16A inh 25 | TMEM16A reconf inactive | TMEM16A Ca cntr inactive | Parental YFP cnt inactive | ClC-1 rat inh inactive
COc1ccc(OCCSc2nnc(C)n2-c2ccccc2)cc1	TMEM16A inh 100 | TMEM16A reconf inactive | TMEM16A Ca cntr inactive | Parental YFP cnt inactive | ClC-1 rat inh inactive
Cc1cc2cc(CNC(=O)C3CC3)ccc2n1C	TMEM16A inh 100 | TMEM16A reconf inactive | TMEM16A Ca cntr inactive | Parental YFP cnt inactive | ClC-1 rat inh inactive
CCCCN(C(=O)CC1CCCC1)c1c(N)n(CCCC)c(=O)[nH]c1=O	none (no result: TMEM16A inh)
Cc1ccc(NC(=O)CNc2cccc(S(=O)(=O)N3CCCC3)c2)cc1F	TMEM16A inh 25 | TMEM16A reconf 22.5% | TMEM16A Ca cntr inactive | Parental YFP cnt inactive | ClC-1 rat inh inactive
COc1ccc(N2CCN(C(=O)CSc3nnc4nc(C)cc(C)n34)CC2)cc1	TMEM16A inh 25 | TMEM16A reconf inactive | TMEM16A Ca cntr inactive | Parental YFP cnt inactive | ClC-1 rat inh inactive
Cc1ccc(S(=O)(=O)N(Cc2ccccc2)Cc2ccco2)cc1	TMEM16A inh 100 | TMEM16A reconf 28.0% | TMEM16A Ca cntr inactive | Parental YFP cnt inactive | ClC-1 rat inh inactive
c1ccc2c(-c3c[nH]c4ccccc34)c3ccccc3nc2c1	TMEM16A inh 25 | TMEM16A reconf inactive | TMEM16A Ca cntr inactive | Parental YFP cnt inactive | ClC-1 rat inh inactive
CC1(C(=O)NS(=O)(=O)c2ccccc2Cl)CCN1C(=O)CCc1ccccc1 (centres undefined)	none (no result: MIN6 prolif, ANO1 activ, TMEM16A inh)
CC1(NC(=S)Nc2ccc(NC(=S)NC3(C)CCS(=O)(=O)C3)cc2)CCS(=O)(=O)C1 (centres undefined)	none
COC(=O)c1c(C)oc2ccc(NS(=O)(=O)c3cccs3)cc12	TMEM16A inh 100 | TMEM16A reconf 31.0% | TMEM16A Ca cntr inactive | Parental YFP cnt inactive | ClC-1 rat inh inactive
CCC1(c2ccc(F)cc2)NC(=O)N(CC(=O)N2CCN(S(=O)(=O)c3ccc(C)cc3C)CC2)C1=O (centres undefined)	none (no result: MIN6 prolif, TMEM16A inh)
CCC(=O)N1CCC1(C)C(=O)NCc1ccccc1SC (centres undefined)	none (no result: MIN6 prolif, ANO1 activ, TMEM16A inh)
CCOc1cc(C(=S)N2CCOCC2)ccc1OC(=O)c1ccc(C)cc1	TMEM16A inh 25 | TMEM16A reconf inactive | TMEM16A Ca cntr inactive | Parental YFP cnt inactive | ClC-1 rat inh inactive
COCCNC(=O)C1(C)CCN(C(=O)c2sccc2C)C1 (centres undefined)	none (no result: MIN6 prolif, ANO1 activ, TMEM16A inh)
C[C@@H]1CN[C@@H](CCO)/C1=C\c1ccccc1	none (no result: MIN6 prolif, ANO1 activ, TMEM16A inh)
CCC1(c2ccccc2)NC(=O)N(CC(=O)Nc2ccc3c(C)cc(=O)oc3c2)C1=O (centres undefined)	none
O=C(OCC(=O)N1CCc2ccccc21)c1c2c(nc3ccccc13)CCCCC2	TMEM16A inh 100 | TMEM16A reconf inactive | TMEM16A Ca cntr inactive | Parental YFP cnt inactive | ClC-1 rat inh inactive
CC[C@@]12C(=O)N(c3cccc(Br)c3)C(=O)N1[C@H](c1ccc(F)cc1)[C@@H]1C(=O)N(C3CCCCC3)C(=O)[C@@H]12	none
c1ccc(N2CCN(c3ccccc3)C2c2cccnc2)cc1	none
O=c1cc(C(F)(F)F)[nH]c2c(OC(F)(F)F)cccc12	TMEM16A inh 100 | TMEM16A reconf 28.0% | TMEM16A Ca cntr inactive | Parental YFP cnt inactive | ClC-1 rat inh inactive
CN1CCN(c2ccc(CNC(=O)C3(C)Cc4c(-c5ccc6c(c5)OCO6)ccnc4O3)cc2)CC1 (centres undefined)	none (no result: MIN6 prolif, ANO1 activ, TMEM16A inh)
COc1ccc(S(=O)(=O)Nc2cc3c4c(c2)CCN4C(=O)CC3)cc1C	none
CC1CCCCC1NC(=O)C1CCC(CNS(=O)(=O)c2ccc3c(c2)C(C)(C)C(=O)N3C)CC1 (centres undefined)	none (no result: MIN6 prolif, ANO1 activ, TMEM16A inh)
Fc1cccc(Cl)c1CSc1nnnn1-c1ccc2c(c1)OCO2	TMEM16A inh 25 | TMEM16A reconf inactive | TMEM16A Ca cntr inactive | Parental YFP cnt inactive | ClC-1 rat inh inactive
Nc1ncc(C(=O)O)c(-c2ccccc2)n1	none (no result: MIN6 prolif, TMEM16A inh)
CCC(C(=O)NC1CCCC1)N(C(=O)c1snc(C(N)=O)c1N)c1ccc(C)cc1C (centres undefined)	none
CCCNC(=O)C(Cc1ccccc1C)NC(=O)c1ccc(C(F)(F)F)cc1 (centres undefined)	none (no result: TMEM16A inh)
CCOC(=O)C1=C(COC(=O)/C=C/c2ccc(Cl)cc2)NC(=O)NC1C (centres undefined)	none
CNC(=O)COC(=O)c1ccc(Cl)c(S(N)(=O)=O)c1	none
NC(N)=NN=C1CCCCCCCCCCC1	none | TMEM16A reconf inactive | TMEM16A Ca cntr inactive | Parental YFP cnt inactive | ClC-1 rat inh inactive
Cc1cc(NC(=O)c2cc(C(C)C)on2)no1	TMEM16A inh 25 | TMEM16A reconf inactive | TMEM16A Ca cntr inactive | Parental YFP cnt inactive | ClC-1 rat inh inactive
